Reference: ChEMBL document CHEMBL3588792, “Selective Acetamidine-Based Nitric Oxide Synthase Inhibitors: Synthesis, Docking, and Biological Studies” (ACS Med Chem Lett, 2015)
Active and inactive are the calls of the source. The calls are words filed in the database; no cut-off is given here.

Key:
[1] = biological target: T1, Nitric oxide synthase, inducible (Mus musculus, UniProt P29477); assay: Inhibition of mouse recombinant iNOS using [3H]L-arginine substrate assessed as formation of [3H]L-citruline by liquid scintillation counting analysis
T1 sequence (P29477 whole entry): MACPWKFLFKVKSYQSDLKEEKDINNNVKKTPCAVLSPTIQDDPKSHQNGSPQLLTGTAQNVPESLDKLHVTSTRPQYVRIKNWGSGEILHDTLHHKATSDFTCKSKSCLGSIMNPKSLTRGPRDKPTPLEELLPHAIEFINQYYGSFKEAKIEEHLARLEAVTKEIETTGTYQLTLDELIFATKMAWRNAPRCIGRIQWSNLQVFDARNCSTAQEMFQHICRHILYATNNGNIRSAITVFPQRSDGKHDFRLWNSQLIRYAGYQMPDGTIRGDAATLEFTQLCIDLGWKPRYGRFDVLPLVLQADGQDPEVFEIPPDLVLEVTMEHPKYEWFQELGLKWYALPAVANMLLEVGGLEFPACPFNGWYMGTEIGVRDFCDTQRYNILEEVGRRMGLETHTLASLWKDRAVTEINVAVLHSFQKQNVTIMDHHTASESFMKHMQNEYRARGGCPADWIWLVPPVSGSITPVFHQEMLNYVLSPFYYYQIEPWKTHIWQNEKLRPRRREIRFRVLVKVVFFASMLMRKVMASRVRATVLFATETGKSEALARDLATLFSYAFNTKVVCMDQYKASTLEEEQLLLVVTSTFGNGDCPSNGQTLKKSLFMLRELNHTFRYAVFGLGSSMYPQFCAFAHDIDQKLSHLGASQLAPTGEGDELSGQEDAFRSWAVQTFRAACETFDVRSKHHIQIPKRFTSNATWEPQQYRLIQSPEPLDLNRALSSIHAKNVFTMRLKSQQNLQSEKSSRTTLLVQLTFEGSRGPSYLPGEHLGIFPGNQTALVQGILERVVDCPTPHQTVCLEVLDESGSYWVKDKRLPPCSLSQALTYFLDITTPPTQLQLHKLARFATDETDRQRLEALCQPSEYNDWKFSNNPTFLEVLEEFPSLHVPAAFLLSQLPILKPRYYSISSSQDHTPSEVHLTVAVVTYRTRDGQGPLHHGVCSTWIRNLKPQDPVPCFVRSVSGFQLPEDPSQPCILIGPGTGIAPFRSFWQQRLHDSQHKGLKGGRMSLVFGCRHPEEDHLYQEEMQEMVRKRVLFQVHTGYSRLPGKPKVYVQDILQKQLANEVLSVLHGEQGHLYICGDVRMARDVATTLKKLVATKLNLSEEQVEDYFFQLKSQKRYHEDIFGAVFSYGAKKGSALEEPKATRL
How it was run: (§1)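 Recombinant enzyme inhibition was read as [3H]L-citrulline formed from [3H]L-arginine. Each inhibitor was tested at seven concentrations in triplicate, with IC50 given as mean ± SD. Selectivity is the eNOS IC50 divided by the iNOS IC50.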

Nitric oxide synthase 3 = biological target: T2, Nitric oxide synthase 3 (Bos taurus, UniProt P29473); assay: Inhibition of bovine recombinant eNOS using [3H]L-arginine substrate assessed as formation of [3H]L-citruline by liquid scintillation counting analysis; how it was run: as §1
T2 sequence (P29473 whole entry): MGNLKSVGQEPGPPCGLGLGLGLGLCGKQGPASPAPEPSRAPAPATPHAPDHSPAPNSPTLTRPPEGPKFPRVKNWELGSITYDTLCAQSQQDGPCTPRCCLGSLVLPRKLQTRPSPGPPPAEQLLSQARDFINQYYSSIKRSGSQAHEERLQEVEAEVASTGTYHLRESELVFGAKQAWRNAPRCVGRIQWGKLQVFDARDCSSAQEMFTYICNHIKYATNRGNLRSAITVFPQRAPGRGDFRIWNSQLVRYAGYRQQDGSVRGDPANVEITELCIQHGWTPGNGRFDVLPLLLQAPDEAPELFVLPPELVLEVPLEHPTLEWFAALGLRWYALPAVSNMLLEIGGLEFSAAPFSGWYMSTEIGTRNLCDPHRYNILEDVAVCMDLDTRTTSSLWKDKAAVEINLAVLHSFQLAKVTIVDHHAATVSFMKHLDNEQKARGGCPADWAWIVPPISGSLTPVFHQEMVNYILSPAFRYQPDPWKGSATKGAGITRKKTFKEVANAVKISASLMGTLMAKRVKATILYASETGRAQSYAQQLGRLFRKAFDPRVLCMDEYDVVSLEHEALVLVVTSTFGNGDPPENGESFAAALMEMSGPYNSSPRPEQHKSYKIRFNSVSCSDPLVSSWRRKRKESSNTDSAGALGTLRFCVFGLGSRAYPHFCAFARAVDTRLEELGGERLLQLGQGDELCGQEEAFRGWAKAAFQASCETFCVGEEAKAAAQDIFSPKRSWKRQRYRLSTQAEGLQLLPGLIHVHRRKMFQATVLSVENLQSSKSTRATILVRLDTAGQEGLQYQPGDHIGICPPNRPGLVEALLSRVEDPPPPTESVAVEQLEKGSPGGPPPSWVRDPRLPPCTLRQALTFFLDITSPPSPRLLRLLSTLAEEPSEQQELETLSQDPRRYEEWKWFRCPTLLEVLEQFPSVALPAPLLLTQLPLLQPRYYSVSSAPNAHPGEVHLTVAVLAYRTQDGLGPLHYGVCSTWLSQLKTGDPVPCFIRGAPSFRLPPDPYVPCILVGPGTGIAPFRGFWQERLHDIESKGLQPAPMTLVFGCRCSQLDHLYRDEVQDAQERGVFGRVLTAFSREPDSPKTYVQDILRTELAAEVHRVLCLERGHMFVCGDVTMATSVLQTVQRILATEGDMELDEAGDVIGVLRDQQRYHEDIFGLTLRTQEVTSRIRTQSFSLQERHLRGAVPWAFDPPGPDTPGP

[2] = Selectivity ratio of IC50 for bovine recombinant eNOS to IC50 for mouse recombinant iNOS
Rattus norvegicus [3] = species on record: Rattus norvegicus; assay: Reduction of Ach-mediated NO-dependent precontracted Sprague-Dawley rat mesenteric vascular artery vasorelaxation measured at 1 uM/30 mins preincubation; assay type: functional, organism-based
How it was run: (§2)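 Mesenteric arteries were isolated from SD rats and precontracted to ~80% of maximal constriction with 10 μM NA. The inhibitor was preincubated for 30 min, then ACh dose-response curves were run (0.01–3 μM/30 s) against control, followed by L-NAME (100 μM). Data are mean ± SEM of duplicates from four independent experiments, analysed by two-way repeated-measures ANOVA.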

Rattus norvegicus [4] = species on record: Rattus norvegicus; assay: Induction of NA-induced LPS-treated Sprague-Dawley rat mesenteric vascular artery vasoconstriction effect measured at 1 uM/30 mins preincubation relative to basal level; assay type: functional, organism-based
How it was run: (§3)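 Mesenteric arteries came from SD rats injected with LPS. NA dose-response curves (10 nM–10 μM) were recorded before and after 30 min preincubation with inhibitor. Read-outs were peak perfusion pressure (mmHg) and duration as AUC (mmHg × sec). Data are mean ± SEM of duplicates from four independent experiments.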

Rattus norvegicus [5] = species on record: Rattus norvegicus; assay: Reduction of Ach-mediated NO-dependent precontracted Sprague-Dawley rat mesenteric vascular artery vasorelaxation measured at 100 uM/30 mins preincubation; assay type: functional, organism-based
How it was run: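 Isolated SD rat mesenteric arteries precontracted with 10 μM NA to about 80% of maximal vasoconstriction. Preincubation 30 min at 100 μM, then dose-response to ACh (0.01–3 μM/30 s) for NO-dependent (eNOS-mediated) vasorelaxation, compared with control curve. Mean ± SEM of duplicates, four independent experiments; two-way repeated-measures ANOVA.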

Rattus norvegicus [6] = species on record: Rattus norvegicus; assay: Reduction of Ach-mediated NO-dependent precontracted Sprague-Dawley rat mesenteric vascular artery vasorelaxation measured at 0.43 uM/30 mins preincubation; assay type: functional, organism-based; how it was run: as §2
Rattus norvegicus [7] = species on record: Rattus norvegicus; assay: Reduction of Ach-mediated NO-dependent precontracted Sprague-Dawley rat mesenteric vascular artery vasorelaxation measured up to 0.7 uM/30 mins preincubation; assay type: functional, organism-based; how it was run: as §2
Rattus norvegicus [8] = species on record: Rattus norvegicus; assay: Reduction of Ach-mediated NO-dependent precontracted Sprague-Dawley rat mesenteric vascular artery vasorelaxation measured at 0.85 uM/30 mins preincubation; assay type: functional, organism-based; how it was run: as §2
Rattus norvegicus [9] = species on record: Rattus norvegicus; assay: Reduction of Ach-mediated NO-dependent precontracted Sprague-Dawley rat mesenteric vascular artery vasorelaxation measured at 1 to 1.2 uM/30 mins preincubation; assay type: functional, organism-based; how it was run: as §2
Rattus norvegicus [10] = species on record: Rattus norvegicus; assay: Induction of NA-induced LPS-treated Sprague-Dawley rat mesenteric vascular artery vasoconstriction effect measured at 0.43 uM/30 mins preincubation; assay type: functional, organism-based; how it was run: as §3
Rattus norvegicus [11] = species on record: Rattus norvegicus; assay: Induction of NA-induced LPS-treated Sprague-Dawley rat mesenteric vascular artery vasoconstriction effect measured at 1 uM/30 mins preincubation; assay type: functional, organism-based; how it was run: as §3
Rattus norvegicus [12] = species on record: Rattus norvegicus; assay: Induction of NA-induced LPS-treated Sprague-Dawley rat mesenteric vascular artery vasoconstriction effect measured at 100 uM/30 mins preincubation; assay type: functional, organism-based; how it was run: as §3
Rattus norvegicus [13] = species on record: Rattus norvegicus; assay: Induction of NA-induced LPS-treated Sprague-Dawley rat mesenteric vascular artery vasoconstriction effect measured at 0.43 uM/30 mins preincubation relative to basal level; assay type: functional, organism-based; how it was run: as §3
Rattus norvegicus [14] = species on record: Rattus norvegicus; assay: Induction of NA-induced LPS-treated Sprague-Dawley rat mesenteric vascular artery vasoconstriction effect measured at 100 uM/30 mins preincubation relative to basal level; assay type: functional, organism-based

| IC50 [1] [µM] | IC50 (Nitric oxide synthase 3) [µM] | Ratio IC50 [2] | Structure (SMILES) | further results |
| --- | --- | --- | --- | --- |
| > 10 |  |  | CC(=N)NCc1cccc(CNC(=O)CC(=O)O)c1 |  |
| 0.165 | 90.8 | 550 | CC(=N)NCc1cccc(CNC(=O)c2ccc(C(=O)O)cc2)c1 |  |
| 0.1 | 30 | 300 | CC(=N)NCc1cccc(CNCc2ccccc2[N+](=O)[O-])c1 |  |
| > 10 |  |  | CC(=N)NCc1cccc(CNC(=O)CCCN)c1 |  |
| 0.1 |  |  | CC(=N)NCc1cccc(CN)c1 [1400W] | inhibition (Rattus norvegicus [3]): inactive; Activity (Rattus norvegicus [4]): Active |
| 0.428 | > 1000 | > 2300 | CC(=N)NCc1cccc(CNC(=O)CCC(=O)O)c1 | inhibition (Rattus norvegicus [5]): inactive; inhibition (Rattus norvegicus [6]): inactive; inhibition (Rattus norvegicus [7]): inactive; Activity (Rattus norvegicus [8]): Active; Activity (Rattus norvegicus [9]): Active; Activity (Rattus norvegicus [10]): Active; Activity (Rattus norvegicus [11]): Active; Activity (Rattus norvegicus [12]): Active; Activity (Rattus norvegicus [13]): Active |
| 0.5 | 100 | 200 | CC(=N)NCc1cccc(CN(Cc2ccc([N+](=O)[O-])cc2)Cc2ccc([N+](=O)[O-])cc2)c1 |  |
|  |  |  | COC(=O)[C@@H](N)CCCNC(=N)N[N+](=O)[O-] | inhibition (Rattus norvegicus [5]): Active; Activity (Rattus norvegicus [14]): Active |
| > 10 |  |  | CC(=N)NCc1cccc(CNC(=O)CN)c1 |  |
| > 10 |  |  | CC(=N)NCc1cccc(CNC(=O)CCN)c1 |  |
